The subject of data set [1] is Rattus norvegicus. The experiment in a line: Terminal half-life in rat administered with 0.5 mg/kg, iv. The arrangement: dose 0.5 mg/kg. The class given is functional, organism-based. The essentials:
(§1)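 Rats, three per study, cassette iv dosing of up to four compounds. Formulation DMSO (<20%), PEG 400 (<20%) and water at 0.5 mg/mL per compound, given at 1 mL/kg for 0.5 mg/kg per compound.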

The next data set concerns the target Cathepsin B (Homo sapiens, UniProt P07858). Nature of the data set: Inhibitory constant against human cathepsin B using Boc-Leu-Lys-Arg-AMC substrate. Particulars: read-out: Ki app.
A short description of data set [2]: Maximum concentration in rat administered with 0.5 mg/kg, iv. The class given is ADME, organism-based. The arrangement: dose 0.5 mg/kg, route intravenous. Particulars: in vivo.
For data set [3], the target named is Cathepsin K (Homo sapiens) (UniProt P43235). The experiment in a line: Inhibitory constant against human cathepsin K using Z-Phe-Arg-AMC substrate. Particulars: read-out: Ki app.
For another data set, the system named is Osteoclast. The experiment in a line: In vitro bone resorption in isolated rabbit osteoclasts. Type of data set: functional, cell-based. Particulars: Oryctolagus cuniculus. In short, it runs like this: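 Bovine bone degraded by isolated rabbit osteoclasts; collagen degradation read by ELISA. 8-point dose–response curves; IC50 derived.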
In the next data set the target is Procathepsin L (Homo sapiens, UniProt P07711). Nature of the data set: Inhibitory constant against human cathepsin L using Z-Phe-Arg-AMC substrate. Particulars: read-out: Ki app. In short, it runs like this: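 Recombinant human cathepsin L at 500 pM in 50 mM MES pH 5.5, 2.5 mM DTT, 2.5 mM EDTA, 10% DMSO. Enzyme preincubated with inhibitor (8 concentrations) 30 min at 21–24 °C. Reaction started with 10 μM Z-Phe-Arg-AMC; AMC fluorescence (ex 355/em 460 nm) over first ~5 min. Ki(app) fitted with Morrison tight-binding model.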
Procathepsin L, sequence (P07711 whole entry): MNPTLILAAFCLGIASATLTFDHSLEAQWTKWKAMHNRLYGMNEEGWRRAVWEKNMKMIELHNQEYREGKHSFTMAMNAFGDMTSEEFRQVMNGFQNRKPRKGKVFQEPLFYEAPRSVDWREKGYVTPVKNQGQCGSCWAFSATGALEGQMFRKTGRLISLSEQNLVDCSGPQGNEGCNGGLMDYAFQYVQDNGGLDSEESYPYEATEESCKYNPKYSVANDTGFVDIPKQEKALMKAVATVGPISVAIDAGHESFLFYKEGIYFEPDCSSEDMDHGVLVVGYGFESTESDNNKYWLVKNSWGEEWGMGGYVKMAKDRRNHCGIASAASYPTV

Another data set has as its target Cathepsin S (Homo sapiens, UniProt P25774). Nature of the data set: Inhibitory constant against human cathepsin S using Z-Val-Val-Arg-AMC substrate. Particulars: read-out: Ki app. The essentials:
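Recombinant human cathepsin S at 500 pM in 50 mM MES pH 6.5, 2.5 mM β-mercaptoethanol, 2.5 mM EDTA, 100 mM NaCl, 0.001% BSA, 10% DMSO. 30 min enzyme–inhibitor preincubation at 21–24 °C, 8 inhibitor concentrations. Started with 60 μM Z-Val-Val-Arg-AMC; initial rates by AMC fluorescence (ex 355/em 460). Ki(app) by Morrison tight-binding fit.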

Data set [4] deals with Rattus norvegicus. The experiment in a line: Mean residence time in rat administered with 0.5 mg/kg, iv. The class given is functional, organism-based. The arrangement: dose 0.5 mg/kg. The essentials: as §1
The nature of data set [5]: Volume of distribution in rat administered with 0.5 mg/kg, iv. Particulars: in vivo, read-out: Vss. Also noted: dose 0.5 mg/kg, route intravenous. The class given is ADME, organism-based. The essentials: as §1
The nature of data set [6]: Plasma clearance in rat administered with 0.5 mg/kg, iv. The arrangement: dose 0.5 mg/kg, route intravenous. The class given is ADME, organism-based. In short, it runs like this:
as §1

Cathepsin S, sequence (P25774 whole entry): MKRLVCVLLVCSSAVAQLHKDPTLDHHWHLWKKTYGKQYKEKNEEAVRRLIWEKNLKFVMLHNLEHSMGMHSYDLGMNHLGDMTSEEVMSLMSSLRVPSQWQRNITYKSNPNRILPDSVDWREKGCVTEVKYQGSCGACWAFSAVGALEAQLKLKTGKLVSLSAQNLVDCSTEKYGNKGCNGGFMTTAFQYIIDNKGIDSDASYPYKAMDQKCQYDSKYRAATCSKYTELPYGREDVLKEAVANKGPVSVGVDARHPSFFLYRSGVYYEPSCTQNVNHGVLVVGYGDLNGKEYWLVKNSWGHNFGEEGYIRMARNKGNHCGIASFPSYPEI

In the case of `CN(C)C1CCN(c2nc(-c3ccc(C(=O)NC4(C(=O)NCC#N)CCCCC4)cc3)cs2)C1` (stereo unspecified), the T1/2 in the data set on Rattus norvegicus [1] stood at 0.633 h. For the same molecule, the Ki on Cathepsin B was determined as 1700 nM; in data set [3], 0.79 nM; at Procathepsin L it was 12000 nM; on Cathepsin S, 26000 nM. For the same molecule, the Cmax in [2] was determined as 300 nM. Also, inhibition in the data set on Osteoclast was half-maximal at 110 nM (IC50). In the data set with Rattus norvegicus [4], the MRT is 0.683 h.

`CN1CCC(C)(c2nc(-c3ccc(C(=O)NC4(C(=O)NCC#N)CCCCC4)cc3)cs2)CC1`: the T1/2 in the data set with Rattus norvegicus [1] was 2.28 h. The Ki came to 1100 nM on Cathepsin B, 0.95 nM in [3], 7600 nM at Procathepsin L and 30000 nM on Cathepsin S. Also, the highest level in [2] (Cmax) was 440 nM. The molecule also displayed an IC50 with Osteoclast of 46 nM. Further, the MRT in the data set on Rattus norvegicus [4] was 2.33 h.

Turning to `CN1CCN(Cc2nc(-c3ccc(C(=O)NC4(C(=O)NCC#N)CCCCC4)cc3)cs2)CC1`, the T1/2 in the data set on Rattus norvegicus [1] worked out at 1.28 h. Further, the Ki at Cathepsin B came to 1500 nM; in data set [3], 0.94 nM; on Procathepsin L it was 19000 nM; at Cathepsin S it was 42000 nM. Moreover, the highest concentration (Cmax) in [2] worked out at 430 nM. Half-maximal inhibition in the data set with Osteoclast (IC50) required 60 nM. The molecule further returned an MRT in the data set on Rattus norvegicus [4] of 1.25 h.

In turn, `N#CCNC(=O)C1(NC(=O)c2ccc(-c3csc(N4CC[C@@H](N)C4)n3)cc2)CCCCC1` showed a T1/2 in the data set on Rattus norvegicus [1] of 0.883 h. Further, the Ki at Cathepsin B worked out at 3000 nM; in data set [3] it was 1.4 nM; on Procathepsin L it was 7500 nM; on Cathepsin S it was 4500 nM. For the same molecule, the concentration in [2] peaked (Cmax) at 840 nM. In the data set with Osteoclast, this molecule came in with a half-inhibitory concentration (IC50) of 52 nM. Moreover, the MRT with Rattus norvegicus [4] was determined as 0.893 h.

Molecule `N#CCNC(=O)C1(NC(=O)c2ccc(-c3csc(N4CCN(C5CCOCC5)CC4)n3)cc2)CCCCC1` returned a T1/2 with Rattus norvegicus [1] of 1.07 h. Further, the Ki at Cathepsin B was 840 nM; in data set [3] it was 0.47 nM; at Procathepsin L it was greater than 150000 nM; at Cathepsin S it was 17000 nM. The same molecule came in with a Cmax in [2] of 490 nM. The same molecule displayed an IC50 with Osteoclast of 8 nM. Besides, the MRT in the data set with Rattus norvegicus [4] was 0.983 h.

As for `CC(C)(C)N1CCN(c2ccc(-c3ccc(C(=O)NC4(C(=O)NCC#N)CCCCC4)cc3)cc2)CC1`, in the data set on Rattus norvegicus [1], the T1/2 was determined as 2.4 h. Also, the Vd in [5] was determined as 11.2 L/kg. For the same molecule, the Ki at Cathepsin B was 510 nM; in data set [3], less than 0.25 nM; on Procathepsin L it was 11000 nM; on Cathepsin S it was 7900 nM. In the data set with Osteoclast, this molecule registered an IC50 of 13 nM. The clearance in data set [6] worked out at 67 mL/min/kg. Further, in the data set on Rattus norvegicus [4], the MRT was 2.87 h.

In turn, `COCCN1CCN(c2nc(-c3ccc(C(=O)NC4(C(=O)NCC#N)CCCCC4)cc3)cs2)CC1` came in with a T1/2 in the data set with Rattus norvegicus [1] of 1.97 h. The Ki came out at 1300 nM on Cathepsin B, 0.48 nM in data set [3], 6400 nM on Procathepsin L and 20000 nM on Cathepsin S. In data set [2], this molecule showed a Cmax of 1780 nM. In addition, in the data set on Osteoclast, half-maximal inhibition (IC50) required 4 nM. Further, the MRT in the data set with Rattus norvegicus [4] turned out to be 0.683 h.

Turning to `CC(C)N(C)C1CCN(c2nc(-c3ccc(C(=O)NC4(C(=O)NCC#N)CCCCC4)cc3)cs2)CC1`, the T1/2 in the data set on Rattus norvegicus [1] was 1.92 h. Besides, the Ki amounted to 1400 nM at Cathepsin B, 1.6 nM in data set [3], 15000 nM at Procathepsin L and 3200 nM on Cathepsin S. The molecule also yielded a Cmax in [2] of 430 nM. The same molecule came in with an IC50 in the data set on Osteoclast of 11 nM. Also, in the data set on Rattus norvegicus [4], the MRT came out at 2.02 h.

`CN1CCN(N(C)c2nc(-c3ccc(C(=O)NC4(C(=O)NCC#N)CCCCC4)cc3)cs2)CC1` came in with a T1/2 in the data set with Rattus norvegicus [1] of 1.53 h. In addition, the Ki at Cathepsin B was determined as 890 nM; in data set [3], 0.25 nM; on Procathepsin L, 8900 nM; at Cathepsin S, 21000 nM. In addition, in [2], the Cmax was 470 nM. For the same molecule, the IC50 in the data set with Osteoclast amounted to 11 nM. The molecule also came in with an MRT in the data set on Rattus norvegicus [4] of 1.03 h.

In turn, `N#CCNC(=O)C1(NC(=O)c2ccc(-c3csc(N4CCOCC4)n3)cc2)CCCCC1` registered a T1/2 in the data set on Rattus norvegicus [1] of 0.483 h. Further, the Ki on Cathepsin B turned out to be 3100 nM; in data set [3], 2.3 nM; on Procathepsin L it was 74000 nM; at Cathepsin S, 13000 nM. This molecule had a Cmax in data set [2] of 1400 nM. Further, the IC50 in the data set with Osteoclast amounted to 35 nM. Besides, the MRT with Rattus norvegicus [4] turned out to be 0.467 h.

In general, Cmax refers to the peak of the concentration-time curve. One may read the IC50 as the concentration at which inhibition is half-maximal. Read a low IC50 as inhibition by little substance. What is called clearance is the rate of elimination divided by the concentration. A lower clearance goes with inefficient removal.

Source of the values: ChEMBL document CHEMBL1141198, “Design and synthesis of tri-ring P3 benzamide-containing aminonitriles as potent, selective, orally effective inhibitors of cathepsin K” (J Med Chem, 2005).
